Results reported in ChEMBL document CHEMBL1157797, “The alternative medicine pawpaw and its acetogenin constituents suppress tumor angiogenesis via the HIF-1/VEGF pathway” (J Nat Prod, 2010).
Calls of active or inactive are those of the source. No cut-off for these calls is given here.

How the values were obtained:
T47D [1] = assay: Inhibition of mitochondrial respiratory chain complex 4 in human T47D cells assessed as decrease in oxygen consumption at 0.3 uM; type: functional, cell-based
Outline: (§1)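 Oxygen consumption measured in T47D cells permeabilized with digitonin (30 μM). Complex I respiration started with malate plus pyruvate. Rotenone was added as complex I blocker, then succinate (complex II substrate). Antimycin A was added to block complex III, then TMPD plus ascorbate (complex IV substrates) to restart respiration. Sample added at 0.3 μM.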

T47D [2] = assay: Inhibition of hypoxia-induced GLUT1 mRNA expression in human T47D cells at 0.1 uM in presence of 1% O2 for 16 hrs by RT-PCR; type: functional
Outline: (§2)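 T47D cells treated under hypoxia (1% O2, 16 h). GLUT-1 or VEGF mRNA measured by quantitative real-time RT-PCR and normalised to 18S rRNA. Reported relative to the normoxic control, mean ± SD, n = 3.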

T47D [3] = assay: Inhibition of hypoxia-induced HIF1beta protein subcellular localization in human T47D cells at 0.3 uM by immunofluorescence based assay; type: functional, cell-based
DU-145 [4] = assay: Cytotoxicity against human DU145 cells assessed as suppression of cell proliferation under normoxic condition at 100 nM after 6 days relative to control; type: functional
T47D [5] = assay: Inhibition of hypoxia-induced HIF1beta protein accumulation in nucleus of human T47D cells by Western blot analysis; type: functional, cell-based
Outline: (§3)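 T47D cells exposed to hypoxia (1% O2, 4 h) with or without treatment. Nuclear extracts prepared and probed for HIF-1α and HIF-1β by Western blot.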

MDA-MB-231 [6] = assay: Cytotoxicity against human MDA-MB-231 cells assessed as suppression of cell proliferation under normoxic condition after 48 hrs relative to control; type: functional, cell-based
Outline: (§4)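 Four human tumour lines (T47D, MDA-MB-231, PC-3, DU-145) exposed to acetogenins (1 to 100 nM, half-log steps) or crude extract (0.01 to 1 μg/mL, half-log steps) for 48 h, either normoxic (95% air) or hypoxic (1% O2). Proliferation/viability expressed relative to untreated control. Final solvent below 0.5% (v/v).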

PC-3 [7] = assay: Cytotoxicity against human PC3 cells assessed as suppression of cell proliferation under hypoxic condition after 48 hrs relative to control; type: functional, cell-based; outline: as §4
[8] = molecular target: T1, Hypoxia inducible factors; HIF-1-alpha, HIF-2-alpha (Homo sapiens, UniProt Q16665+Q99814); assay: Inhibition of chemical hypoxia-induced HIF1 activation in human T47D cells in presence of 1, 10-phenanthrolin by HRE3-TK-luc reporter assay; type: cell-based
T47D [9] = assay: Inhibition of normoxic human T47D cells at 0.1 uM by tube formation assay; type: functional, cell-based
Outline: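 Conditioned media from T47D cells (normoxic, hypoxic, or hypoxic plus treatment) applied to HUVEC on Matrigel. Tube length and branching points quantified in three random fields, expressed as % of the normoxic-cell medium, mean ± SD.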

DU-145 [10] = assay: Cytotoxicity against human DU145 cells assessed as suppression of cell proliferation under hypoxic condition after 48 hrs relative to control; type: functional, cell-based; outline: as §4
T47D [11] = assay: Inhibition of hypoxia-induced VEGF protein expression in human T47D cells at 0.03 to 0.1 uM in presence of 1% O2; type: functional, cell-based
Outline: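 T47D cells exposed to hypoxia with test agent. Secreted VEGF protein in the conditioned medium measured by ELISA and normalised to cellular protein. Mean + SD, n = 3; p values compared with the hypoxia-induced sample.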

T47D [12] = assay: Inhibition of hypoxia-induced VEGF mRNA expression in human T47D cells at 0.1 uM in presence of 1% O2 for 16 hrs by RT-PCR; type: functional; outline: as §2
[13] = molecular target: T1, Hypoxia inducible factors; HIF-1-alpha, HIF-2-alpha; assay: Inhibition of hypoxia-induced HIF1 activation in human T47D cells in presence of 1% O2 by HRE3-TK-luc reporter assay; type: cell-based
Outline: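 T47D cells carrying the pHRE3-TK-Luc reporter, made hypoxic at 1% O2. HIF-1 activation read as luciferase signal over a concentration range, giving IC50. Data are means ± SEM, n = 3.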

T47D [14] = assay: Inhibition of mitochondrial respiratory chain complex 3 in human T47D cells assessed as decrease in oxygen consumption at 0.3 uM; type: functional, cell-based; outline: as §1
T47D [15] = assay: Inhibition of mitochondrial respiratory chain complex 2 in human T47D cells assessed as decrease in oxygen consumption at 0.3 uM; type: functional, cell-based; outline: as §1
HUVEC [16] = assay: Cytotoxicity against HUVEC cells; type: cell-based; settings: human
T47D [17] = assay: Inhibition of mitochondrial respiratory chain complex in human T47D cells assessed as decrease in oxygen consumption in presence of TMPD and ascorbate complex 4 substrate; type: functional, cell-based; outline: as §1
[18] = molecular target: T1, Hypoxia inducible factors; HIF-1-alpha, HIF-2-alpha; assay: Inhibition of hypoxia-induced HIF1 activation in human PC3 cells by HRE3-TK-luc reporter assay; type: cell-based; settings: PC-3, concentration not given here
Outline: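 HIF-1 activation in PC-3 cells induced by hypoxia (1% O2) and read with the pHRE3-TK-Luc luciferase reporter. Concentration-response, IC50/EC50 derived. Data are means ± SEM, n = 3.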

PC-3 [19] = assay: Cytotoxicity against human PC3 cells assessed as suppression of cell proliferation under normoxic condition at 100 nM after 6 days relative to control; type: functional
T47D [20] = assay: Cytotoxicity against human T47D cells assessed as suppression of cell proliferation under hypoxic condition after 48 hrs relative to control; type: functional, cell-based; outline: as §4
MDA-MB-231 [21] = assay: Cytotoxicity against human MDA-MB-231 cells assessed as suppression of cell proliferation under hypoxic condition after 48 hrs relative to control; type: functional, cell-based; outline: as §4
T47D [22] = assay: Inhibition of hypoxia-induced HIF1alpha protein accumulation in nucleus of human T47D cells by Western blot analysis; type: functional, cell-based; outline: as §3
T47D [23] = assay: Inhibition of mitochondrial respiratory chain complex in human T47D cells assessed as decrease in oxygen consumption in presence of rotenone and succinate complex 1 substrate; type: functional, cell-based; outline: as §1
MDA-MB-231 [24] = assay: Cytotoxicity against human MDA-MB-231 cells assessed as suppression of cell proliferation under normoxic condition at 100 nM after 6 days relative to control; type: functional
T47D [25] = assay: Cytotoxicity against human T47D cells assessed as suppression of cell proliferation under normoxic condition after 48 hrs relative to control; type: functional, cell-based; outline: as §4
T47D [26] = assay: Inhibition of mitochondrial respiratory chain complex 1 in human T47D cells assessed as decrease in oxygen consumption; type: functional, cell-based
Outline: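 Oxygen consumption measured in T47D cells; mean ± SD of three independent experiments. For complex I, cells were permeabilised with digitonin (30 μM) and respiration started with malate plus pyruvate. Follow-up additions: succinate (complex II substrate), antimycin A, and TMPD/ascorbate to test complexes II–IV.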

DU-145 [27] = assay: Cytotoxicity against human DU145 cells assessed as suppression of cell proliferation under normoxic condition after 48 hrs relative to control; type: functional, cell-based; outline: as §4
HUVEC [28] = assay: Inhibition of VEGF-induced angiogenesis in HUVEC cells at 0.1 uM by tube formation assay; type: functional, cell-based; settings: Homo sapiens
PC-3 [29] = assay: Cytotoxicity against human PC3 cells assessed as suppression of cell proliferation under normoxic condition after 48 hrs relative to control; type: functional, cell-based; outline: as §4
T47D [30] = assay: Inhibition of mitochondrial respiratory chain complex in human T47D cells assessed as decrease in oxygen consumption in presence of antimycin A complex 3 inhibitor; type: functional, cell-based; outline: as §1
T47D [31] = assay: Cytotoxicity against human T47D cells assessed as suppression of cell proliferation under normoxic condition at 10 nM after 6 days relative to control; type: functional
T47D [32] = assay: Inhibition of ATP in human T47D cells under hypoxia for 16 hrs at 0.1 to 0.3 uM; type: functional, cell-based

Row | SMILES | inhibition at 0.1 µM (T47D [2]) [%] | inhibition (T47D [3]) | Activity (DU-145 [4]) [%] | inhibition (T47D [5]) | Activity (MDA-MB-231 [6]) | Activity (PC-3 [7]) | IC50 [8] [nM] | inhibition (T47D [9]) | Activity (DU-145 [10]) | inhibition (T47D [11]) | inhibition at 0.1 µM (T47D [12]) [%] | IC50 [13] [nM] | inhibition [18] [%] | Activity (T47D [20]) | Activity (MDA-MB-231 [21]) | Activity (T47D [25]) | inhibition (T47D [26]) | Activity (DU-145 [27]) | Activity (PC-3 [29]) | inhibition (T47D [32]) | also measured
1 | CCCCCCCCCCCC[C@@H](O)[C@H]1CC[C@H]([C@H]2CC[C@H]([C@H](O)CCC(O)CCCCCC(O)CC3=CC(C)OC3=O)O2)O1 (stereo not given in full) | 80 | Active | <30 | inactive | inactive | inactive | > 1000 | inactive | inactive | Active | 62 | 12 | 50 | inactive | inactive | inactive | Dose-dependent effect | inactive | inactive | inactive | inhibition (T47D [1]): inactive; inhibition (T47D [14]): inactive; inhibition (T47D [15]): inactive; Activity (HUVEC [16]): Non-toxic; inhibition (T47D [17]): inactive; Activity (PC-3 [19]): <30%; inhibition (T47D [22]): Dose-dependent effect; inhibition (T47D [23]): inactive; Activity (MDA-MB-231 [24]): <30%; inhibition (HUVEC [28]): Active; inhibition (T47D [30]): inactive; Activity (T47D [31]): 50%
2 | C=C(C)[C@H]1Cc2c(ccc3c2O[C@@H]2COc4cc(OC)c(OC)cc4[C@@H]2C3=O)O1 |  |  |  |  |  |  |  |  |  |  |  |  |  |  |  |  | Dose-dependent effect |  |  |  | 
3 | CCCCCCCCCCCC[C@@H](O)[C@H]1CC[C@H]([C@H](O)CCCC[C@H](O)CCCCC[C@@H](O)CC2=CC(C)OC2=O)O1 (stereo in doubt; 2) |  | Active |  | inactive | inactive | inactive |  | inactive | inactive | Active |  |  | 50 | inactive | inactive | inactive | Dose-dependent effect | inactive | inactive | inactive | inhibition (T47D [22]): Dose-dependent effect; inhibition (HUVEC [28]): Active
4 | CCCCCCCCCCCC[C@@H](O)[C@H]1CC[C@H]([C@H](O)CCCC[C@H](O)CCCCC[C@@H](O)CC2=CC(C)OC2=O)O1 (stereo in doubt; 2) [ANNONACIN] | 72 |  |  |  |  |  | > 1000 |  |  |  | 64 | 13 |  |  |  |  |  |  |  |  | Activity (HUVEC [16]): Non-toxic
5 | CCCCCCCCCCCC[C@@H](O)[C@H]1CC[C@H]([C@H](O)CCCC[C@H](O)CCCCC[C@@H](O)CC2=CC(C)OC2=O)O1 (stereo in doubt; 3) |  |  |  |  | inactive | inactive |  |  | inactive |  |  |  | 50 | inactive | inactive | inactive |  | inactive | inactive | inactive | 
6 | CCCCCCCCCCCC[C@@H](O)[C@H]1CC[C@H]([C@H](O)CCCC[C@H](O)CCCCC[C@@H](O)CC2=CC(C)OC2=O)O1 (stereo in doubt; 3) [ANNONACIN] |  |  | <30 |  |  |  | > 1000 |  |  |  |  |  |  |  |  |  |  |  |  |  | Activity (PC-3 [19]): <30%; Activity (MDA-MB-231 [24]): <30%; Activity (T47D [31]): 50%
